Laboratory results published in PubChem BioAssay.
Activity calls are given as the source filed them.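 The calls were made as follows, unless noted: active = NADPH fluorescence slope more negative than the mean of all samples by about 3 SD, 99.7% confidence; inactive = the rest.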

What was measured:
[1] = inhibitors of TNFa-induced NFkB p65 translocation, primary screen, imaging, HUVEC, MLSMR starter and 10KST1 sets (AID 438;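 active = inhibition above 20% together with a positive visual image hit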;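 also: compound added about 3h40 before a 20 min TNFalpha stimulation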;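 as to inhibition: signal is the nuclear over cytoplasmic p65 intensity ratio per well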); conditions: HUVEC TNFa-induced p65 nuclear translocation; cell count: measured here: nuclei count (cytotoxicity indicator), at 2.08 µM; inhibition: at 2 µM, stronger effect = higher value, 0% TNFa-plus-vehicle, 100% no-TNFa wells
[2] = inhibitors of E-selectin induction by TNFa, primary screen, imaging, HUVEC, immunofluorescence, MLSMR starter and 10KST1 sets (AID 487;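 active = visually confirmed hit in the image check and inhibition above 20%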;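 as to inhibition: signal is fraction of cell area covered by stained E-selectin grains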;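 as to nuclei count: 100% = median nuclei count of all wells on the same plate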); conditions: HUVEC TNFalpha-induced E-selectin immunofluorescence imaging, at 2 µM; inhibition: stronger effect = higher value; nuclei count: measured here: cell number, toxicity
[3] = DUSP6 inhibitors restoring Erk phosphorylation by chemical complementation, primary imaging in DUSP6-transfected HeLa (AID 609;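 active = compounds giving at least 50% inhibition in the cell-based MKP-3 phosphatase rescue imaging test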;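 as to inhibition: phospho-Erk level distribution per well compared with pooled transfected vehicle control wells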); conditions: HeLa MKP-3 transfected, phospho-Erk imaging KS statistic, at 10 µM, cells stimulated with TPA for 15 min
[4] = molecular target: Dual specificity protein phosphatase 6 (Homo sapiens) (UniProt Q16828); experiment: as above; conditions: HeLa MKP-3 transfected, phospho-Erk imaging KS statistic; at 10 µM; stronger effect = higher value; cells stimulated with TPA for 15 min
Dual specificity protein phosphatase 6 (Homo sapiens), sequence (Q16828 whole entry, looked up): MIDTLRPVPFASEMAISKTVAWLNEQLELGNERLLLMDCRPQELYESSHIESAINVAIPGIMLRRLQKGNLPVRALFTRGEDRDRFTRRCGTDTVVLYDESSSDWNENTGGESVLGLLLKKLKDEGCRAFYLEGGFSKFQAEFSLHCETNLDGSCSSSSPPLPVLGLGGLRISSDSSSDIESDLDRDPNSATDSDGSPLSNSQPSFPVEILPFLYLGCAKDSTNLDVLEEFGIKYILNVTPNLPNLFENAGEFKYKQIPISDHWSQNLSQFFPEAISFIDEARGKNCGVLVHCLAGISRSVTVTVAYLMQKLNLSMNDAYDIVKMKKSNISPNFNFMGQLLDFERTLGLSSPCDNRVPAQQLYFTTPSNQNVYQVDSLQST

[5] = molecular target: Voltage-gated potassium channel subunit beta-2 (Rattus norvegicus) (UniProt P62483); experiment: KvBeta enzyme negative modulators, primary screen, biochemical, NADPH fluorescence (AID 622;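 active = fluorescence slope higher than the sample average by over 3 SD, cut at about -0.22 in these data, passing the limit was not always enough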;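 also: slope of raw intensity against log time taken from 70 to 1610 s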); conditions: recombinant KvBeta, 4-cyanobenzaldehyde reduction, at 10 µM, stronger effect = higher value
Voltage-gated potassium channel subunit beta-2 (Rattus norvegicus), sequence (P62483 whole entry, looked up): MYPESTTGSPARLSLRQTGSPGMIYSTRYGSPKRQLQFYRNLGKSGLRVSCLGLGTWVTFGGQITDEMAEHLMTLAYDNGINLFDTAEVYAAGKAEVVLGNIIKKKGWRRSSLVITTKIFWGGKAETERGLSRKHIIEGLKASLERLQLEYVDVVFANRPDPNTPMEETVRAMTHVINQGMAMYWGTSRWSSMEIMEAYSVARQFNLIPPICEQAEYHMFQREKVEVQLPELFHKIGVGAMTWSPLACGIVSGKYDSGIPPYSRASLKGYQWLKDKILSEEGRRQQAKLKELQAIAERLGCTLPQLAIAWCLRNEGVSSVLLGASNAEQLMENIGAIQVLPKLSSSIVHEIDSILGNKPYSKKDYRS

[6] = molecular target: Voltage-gated potassium channel subunit beta-2 (Rattus norvegicus) (UniProt P62483); experiment: KvBeta positive modulators, primary screen, biochemical, NADPH fluorescence (AID 623); conditions: Recombinant KvBeta, NADPH fluorescence decrease slope, 10 min; at 10 µM; stronger effect = lower value;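 also: fluorescence intensity change per second fitted from 20 to 320 s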
[7] = molecular target: Alpha-2C adrenergic receptor (Homo sapiens) (UniProt P18825); experiment: modulators of alpha2C/GIRK thallium flux, primary screen, cell-based, HEK293 alpha2C/GIRK1/2 (AID 624;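 active = fluorescence slope after compound addition differing from the mean of all screened samples at 99.7% confidence, in either direction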;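 also: slope of fluorescence ratio to pre-addition baseline per second over 15 to 24 s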); conditions: thallium flux BTC fluorescence, at 10 µM, actives lie on both sides
Alpha-2C adrenergic receptor (Homo sapiens), sequence (P18825 whole entry, looked up): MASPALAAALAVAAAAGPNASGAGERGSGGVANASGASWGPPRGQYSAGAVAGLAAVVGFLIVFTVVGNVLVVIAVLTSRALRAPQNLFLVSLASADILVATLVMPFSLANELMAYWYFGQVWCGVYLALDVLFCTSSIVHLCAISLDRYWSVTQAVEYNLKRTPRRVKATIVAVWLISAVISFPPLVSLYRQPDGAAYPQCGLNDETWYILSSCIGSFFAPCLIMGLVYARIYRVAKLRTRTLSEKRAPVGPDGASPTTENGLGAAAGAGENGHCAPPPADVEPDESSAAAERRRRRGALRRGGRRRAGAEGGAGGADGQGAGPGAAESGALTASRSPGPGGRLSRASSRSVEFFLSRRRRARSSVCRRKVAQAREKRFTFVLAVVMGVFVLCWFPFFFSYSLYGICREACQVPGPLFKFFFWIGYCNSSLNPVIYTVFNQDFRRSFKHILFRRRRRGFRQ

[8] = inhibitors of larval lipid processing in zebrafish, primary screen, whole organism, PED6 fluorescence, gall bladder and intestine (AID 686;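 active = a full or partial loss of lipid-probe fluorescence in the fish gall bladder, intestine or both, judged by eye; inactive = no fluorescence loss, or compound toxic to the fish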;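 also: larvae 5 to 7 days old with five fish per well; signal comes from phospholipase A2 cleavage of quenched PED6 carried via bile; overnight exposure to compound and PED6 before scoring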); conditions: Zebrafish larvae PED6 lipid processing, fluorescence scoring; screened at 20 µM (by protocol)
In short: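 System: live zebrafish larvae aged 5-7 days, whole organism; measure: graded gall bladder and intestinal fluorescence inhibition per well; incubation: overnight exposure; reagent: ingested quenched lipid PED6 at 100 nM; signal: By-eye fluorescence microscopy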

[9] = inhibitors of Chlamydomonas gravitaxis, primary screen, whole organism, Chlamydomonas reinhardtii, WT vs cilia-less mutant, absorbance, 96-well (AID 463189;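 active = inhibition at or above 50% relative to wild type and mutant plate controls; inactive = inhibition below 50%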;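 also: 0% = wild type cc124 cells in DMSO and 100% = ciliumless bld1 mutant cells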); conditions: OD600 absorbance, 2 days, at 10 µM, stronger effect = higher value
[10] = measured here: cell density z-score
[11] = measured here: nuclear c-Myc green intensity z-score
[12] = measured here: nuclear pErk red intensity z-score, stronger effect = higher value

Structure (SMILES) | cell count [1] | inhibition [1] | inhibition [2] | nuclei count [2] [%] | z-score [3, 10] | z-score [3, 11] | z-score [3, 12] | inhibition [4] | fluorescence slope [5] | NADPH fluorescence slope [6] | slope [7] | outcome [8] | inhibition [9]
CCOC(=O)CSc1nc2sc3c(c2c(=O)[nH]1)CC(C)(C)OC3 | 583 | -40.2% (inactive) | 18.3% (inactive) | 123 | -1.86 | 1.97 | -0.11 | 7.48% (inactive) | -0.519 (inactive) | -0.000112 (inactive) | 0.0047 (inactive) | inactive | -8.53% (inactive)
COc1cccc(-c2nnc3sc(-c4ccco4)nn23)c1 | 467 | -4% (inactive) | 3.6% (inactive) | 105 | 1.05 | -0.932 | -0.641 | 8.31% (inactive) | -0.463 (inactive) | 1.3e-05 (inactive) | 0.00496 (inactive) | active; weak signal in gallbladder and intestine | 38.1% (inactive)
CCCCNC(=O)c1cc2n(n1)C(C(F)(F)F)CC(c1ccccc1)N2 (stereo not given) | 519 | -6.4% (inactive) | -41.1% (inactive) | 107 | -0.754 | -0.242 | 0.464 | 1.75% (inactive) | -0.529 (inactive) | -5.9e-05 (inactive) | 0.00405 (inactive) | inactive | -3.15% (inactive)
Cc1ccc2[nH]c(CCN(C)C)c(CC#N)c2c1 | 564 | 4.9% (inactive) | -74.2% (inactive) | 206 | -1.01 | -0.567 | 1.52 | 18.6% (inactive) | -0.364 (inactive) | -2.8e-05 (inactive) | 0.0055 (inactive) | inactive | 10.4% (inactive)
N#CCSc1nc2c(cc1C#N)CCCCCC2 | 603 | -18.1% (inactive) | 46.1% (inactive) | 147 | 0.833 | -0.157 | -0.809 | 2.92% (inactive) | -0.354 (inactive) | -8.7e-06 (inactive) | 0.0055 (inactive) | inactive | 19.7% (inactive)
Cc1cc(C)n2c3c(c(C#N)c2n1)CC(C)(C)OC3 | 670 | -7.2% (inactive) | 55.6% (inactive) | 131 | 0.0106 | -1.04 | -0.0691 | 11.3% (inactive) | -0.327 (inactive) | 2.8e-06 (inactive) | 0.00519 (inactive) | inactive | 14.5% (inactive)
Cn1c(NCc2ccco2)nc2c1c(=O)n(Cc1ccc(Cl)c(Cl)c1)c(=O)n2C | 615 | -3.6% (inactive) | -47.4% (inactive) | 147 | -0.044 | 0.293 | 1.11 | -1.12% (inactive) | -0.511 (inactive) | -6.1e-05 (inactive) | 0.00544 (inactive) | inactive | 48.3% (inactive)
Cc1ccc(C(=O)CSC2=C(C#N)C(c3ccco3)C3=C(CCCC3=O)N2)cc1 (stereo not given) | 333 | -7.4% (inactive) | -98.2% (inactive) | 165 | 1.35 | -1.13 | 0.366 | 1.42% (inactive) | -0.449 (inactive) | -0.000148 (inactive) | 0.00654 (inactive) | inactive | 8.93% (inactive)
C=C(Br)Cn1c(CCCC)nc2ccccc21 | 496 | -6.3% (inactive) | -117% (inactive) | 145 | 0.895 | -1.74 | -1.25 | 3.56% (inactive) | -0.492 (inactive) | -0.000115 (inactive) | 0.00483 (inactive) | inactive | 35.5% (inactive)
Cc1ccc(N2C(=O)CC(N(O)C3CC(=O)N(c4ccc(C)cc4)C3=O)C2=O)cc1 (stereo not given) | 364 | 0% (inactive) | 28.2% (inactive) | 126 | 0.996 | 0.402 | 0.988 | -0.584% (inactive) | -0.427 (inactive) | -0.000136 (inactive) | 0.0056 (inactive) | inactive | 54.9% (active)
O=C(c1cccc(Cl)c1)N1CCN(C(=O)c2ccccc2F)CC1 | 359 | -17.3% (inactive) | -357% (inactive) | 113 | -0.228 | -0.0273 | -2.04 | 1.75% (inactive) | -0.466 (inactive) | -1.8e-06 (inactive) | 0.00888 (inactive) | inactive | -3.06% (inactive)
CN(C)c1nc2n(c(=S)n1)CCS2 | 604 | -3.2% (inactive) | -204% (inactive) | 109 | -0.355 | -0.0746 | 0.173 | 16.1% (inactive) | -0.409 (inactive) | -2e-05 (inactive) | 0.00562 (inactive) | inactive | -16.2% (inactive)
Cc1cc(C(F)(F)F)nn1CC(=O)NCC1CCCO1 (stereo not given) | 516 | -3.1% (inactive) | -24% (inactive) | 137 | -0.885 | 0.653 | 1.12 | -3.98% (inactive) | -0.484 (inactive) | -0.000135 (inactive) | 0.00552 (inactive) | inactive | 12.4% (inactive)
COC(=O)c1nn2c(C(F)(F)F)cc(-c3ccc(Br)o3)nc2c1Br | 510 | -7.1% (inactive) | 1.9% (inactive) | 120 | -1.65 | -0.461 | 2.56 | -2.07% (inactive) | -0.442 (inactive) | -6.2e-05 (inactive) | 0.00401 (inactive) | inactive | 8.6% (inactive)
Cc1nc2sc3c(NCc4ccco4)ncnc3c2c2c1COC(C)(C)C2 | 595 | -11% (inactive) | -84.2% (inactive) | 181 | -1.22 | -0.424 | 1.05 | -2.69% (inactive) | -0.373 (inactive) | -3e-05 (inactive) | 0.00585 (inactive) | inactive | 45.7% (inactive)
COC(=O)/C(=C1/Oc2cc(C)oc(=O)c2S1)C(F)(F)F | 330 | -2.4% (inactive) | -59.5% (inactive) | 177 | 1.64 | 0.462 | 0.469 | 28% (inactive) | -0.427 (inactive) | -0.000106 (inactive) | 0.0045 (inactive) | inactive | 5.01% (inactive)
CNC(=O)Nc1cccc(NC(=O)NC)n1 | 351 | -2.8% (inactive) | -90.3% (inactive) | 164 | 0.612 | 0.757 | -1.65 | 11.4% (inactive) | -0.456 (inactive) | -0.000144 (inactive) | 0.00525 (inactive) | inactive | -3.2% (inactive)
CCCCCCn1c(C(C)O)nc2ccccc21 (stereo not given) | 528 | -16.2% (inactive) | -111% (inactive) | 156 | 1.01 | -0.165 | -1.61 | 11.9% (inactive) | -0.5 (inactive) | -5.9e-05 (inactive) | 0.0045 (inactive) | inactive; toxic | 28% (inactive)
COc1cccc(-c2nn3c(-c4ccccn4)nnc3s2)c1 | 630 | -8% (inactive) | -117% (inactive) | 150 | 0.488 | -0.624 | -0.933 | 15.5% (inactive) | -0.454 (inactive) | -0.000157 (inactive) | 0.00706 (inactive) | inactive | 65.3% (active)
CC1(C)C/C(=C(/C#N)C(N)=O)CCO1 | 575 | -11.9% (inactive) | -42.1% (inactive) | 110 | 0.299 | 1.82 | -0.278 | -8.95% (inactive) | -0.392 (inactive) | 4.5e-06 (inactive) | 0.00848 (inactive) | inactive | -18.4% (inactive)
Cc1ccc2[nH]c3c(NCCN4CCOCC4)ncnc3c2c1 | 558 | -21.5% (inactive) | -90.3% (inactive) | 160 | -2.07 | -0.295 | -0.0856 | -6.06% (inactive) | -0.475 (inactive) | -5.9e-05 (inactive) | 0.00484 (inactive) | inactive | 2.83% (inactive)
N#CC1=C(SCC(=O)c2ccc(Br)cc2)NC2=C(C(=O)CCC2)C1c1ccco1 (stereo not given) | 383 | -10.4% (inactive) | -96.6% (inactive) | 179 | 0.687 | -1.61 | 1.14 | -8.59% (inactive) | -0.399 (inactive) | -0.000128 (inactive) | 0.00589 (inactive) | inactive | 3.41% (inactive)
CCn1nnc(C(=O)O)c1C(=O)O | 547 | -8.1% (inactive) | -105% (inactive) | 113 | -1.6 | 1.43 | 0.467 | -1.98% (inactive) | -0.486 (inactive) | -3.2e-05 (inactive) | 0.00833 (inactive) | inactive | -1.97% (inactive)
COc1cccc(-c2nc(N3CCCCC3)c3ccccc3n2)c1O | 528 | 1.2% (inactive) | -31.1% (inactive) | 142 | 1.81 | 0.268 | -0.772 | 1.6e-07% (inactive) | -0.405 (inactive) | -3.2e-05 (inactive) | 0.0042 (inactive) | inactive | 15% (inactive)
CCOC(=O)C(C)Oc1nc(Oc2ccccc2)nc(N(C)C)n1 (stereo not given) | 645 | -4.1% (inactive) | -25.5% (inactive) | 183 | 0.393 | -0.772 | 1.44 | -7.79% (inactive) | -0.497 (inactive) | -5.5e-05 (inactive) | 0.00486 (inactive) | inactive | -18.7% (inactive)
